# GSIS activator – GLuc luminescence reporter in INS-1E cells, primary screen for activators of glucose-dependent secretion of insulin | 0.61% of 370,000 active | INS-1E GLuc reporter insulin secretion, 2-3 h | activation, % at 16.6 µM;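 active = lowest replicate activation of at least 40%, so every replicate reaches that level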;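 note: 0% = median of neutral control wells and 100% = median of IBMX positive control wells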
# dFosB activator – activators of delta FosB homodimer, primary screen, biochemical, fluorescence polarization, TAMRA-CDK5 oligo, single point. AID 493131, 2011. activation, % at 25 µM. Protein FosB (Mus musculus), P13346. purified delta FosB; percent of positive-control signal above neutral wells. 0.99% of 340,000 active;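 active = mean activation above about 17%, with every replicate also reaching it, limit read from the data, passing the limit was not always enough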
# Target sequence (P13346 whole entry, looked up): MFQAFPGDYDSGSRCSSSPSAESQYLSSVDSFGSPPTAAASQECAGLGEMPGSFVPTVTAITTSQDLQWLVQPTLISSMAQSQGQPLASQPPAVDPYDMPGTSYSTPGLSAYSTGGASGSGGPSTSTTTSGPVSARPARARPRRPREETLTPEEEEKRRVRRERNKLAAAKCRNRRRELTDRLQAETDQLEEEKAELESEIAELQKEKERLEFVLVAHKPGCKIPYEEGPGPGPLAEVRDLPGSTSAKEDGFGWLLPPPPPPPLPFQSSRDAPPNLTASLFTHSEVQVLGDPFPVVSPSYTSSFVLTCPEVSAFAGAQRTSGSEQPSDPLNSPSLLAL
# Rtt109 Vps75 – inhibitors of C. albicans Rtt109/Vps75 HAT, primary screen, biochemical, ThioGlo CoA-SH fluorescence, plate reader; Histone acetyltransferase RTT109 (Candida albicans (strain SC5314 / ATCC MYA-2876)), …; purified Rtt109/Vps75, 4 h; inhibition, % at 34.9 µM; 0.16% of 330,000 active;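 active = inhibition of at least 50% in every replicate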
# miR122 inh – miR-122 Renilla sensor signal increase in Huh7, primary screen, miR-122 inhibitor project, cell-based, single point, plate reader | Huh7 miR-122 Renilla luciferase sensor, 48 h; neutral wells = 0, positive control = 100 | activation (reporter increase), % at 12.5 µM | 0.3% of 340,000 active | AID 602342, 2012;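 active = mean replicate activation score at least 90 and every replicate individually at or above 90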;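 note: higher luciferase means less miR-122 activity so hits act as miR-122 inhibitors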
# Cneo AK release – Cryptococcus neoformans cell lysis inducers, primary screen, AK release luminescence, single concentration | 0.2% of 360,000 active | AID 651654, 2012 | lysis activity, % at 15 µM | C. neoformans lysis, adenylate kinase release luminescence, 4 h; normalised: neutral wells 0, clomiphene wells 100;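 active = mean lysis activity across replicates of at least 80%, whatever share of replicates individually reach that level; inactive = mean lysis activity below 80%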
#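 Material: C. neoformans cells; Schedule: 4 h static compound exposure, 37 °C, read 1 h post-reagent; Measured by: adenylate kinase release luminescence; Read-out: signal increase indicating cell lysis; Controls: Clomiphene as positive lysis control.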
# Env fusion inh – inhibitors of HIV-1 Env-driven cell-cell fusion, primary screen, HeLa-JRFL effector, CEM21 target cells, luciferase. inhibition, % at 12.3 µM. 1.1% of 360,000 active. AID 651610, 2012;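 active = mean replicate inhibition score of at least 50 and every replicate individually at or above 50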;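 note: 0% = plate neutral controls and 100% = maraviroc near 300 nM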
# * hit, by the source's call; u = inconclusive; x = not tested or not shown; [ ] = dose if it differs, or a comment. Only some compounds are listed: those with a hit (about 2.4% of all), similar ones and a draw of the others.
SMILES,GSIS activator,dFosB activator,Rtt109 Vps75,miR122 inh,Cneo AK release,Env fusion inh
Cc1ccc2nc(C)cc(N/N=C/c3cccc(O)c3)c2c1,14,-5,0,0,-1,-10
COc1ccc(CCNC(=O)[C@@H]2c3ccccc3C(=O)N(CC34CC5CC(CC(C5)C3)C4)[C@H]2c2ccc(CO)cc2)cc1,x,x,x,x,-6,40[16.7 µM]
CCNC(=O)C[C@@H]1CC[C@@H]2[C@@H](COc3ccc(NC(=O)Nc4cccc(Cl)c4)cc3C(=O)N2C)O1,0,x,x,-17[16.7 µM],1,22[16.7 µM]
CCOC(=O)c1ccccc1NS(=O)(=O)c1ccc(OCC)cc1,-19,-1,-3,39,1,63*
CCCC#Cc1cnc2c(c1)C(=O)N([C@@H](C)CO)C[C@@H](C)[C@@H](CN(C)C(=O)c1cccnc1)O2,-4,x,x,-8[16.7 µM],-1,4[16.7 µM]
COCCCN(C(=S)NC(=O)C12CC3CC(CC(C3)C1)C2)c1c(N)n(Cc2ccccc2)c(=O)[nH]c1=O,-12,-16,-4,1,x,84*
Nn1cnnc1SCC(=O)Nc1ccc(C2CCCCC2)cc1,x,2,-3,x,x,x
C[C@H]1CN([C@@H](C)CO)C(=O)Cc2cc(NC(=O)Nc3ccccc3)ccc2O[C@@H]1CN(C)C(=O)Nc1ccc2c(c1)OCO2,8,x,x,30[16.7 µM],101*,-15[16.7 µM]
COc1cccc(/C=N/Nc2ccc(S(=O)(=O)O)cc2)c1O,x,-3,-10,-6,3,24
Cc1ccc(-n2c(COc3c(C)cccc3C)nnc2SCC(=O)Nc2nccs2)cc1,x,21*,-10,-3,-2,-35
Cc1ccc(N(CC(O)CN2CCCC2)S(=O)(=O)c2ccc(C)cc2)cc1 (stereo not given),-15,-8,8,-7,6,x
CNC[C@H]1OCCCC[C@@H](C)Oc2ccc(NS(=O)(=O)c3ccc(OC)cc3)cc2C(=O)N([C@@H](C)CO)C[C@@H]1C,6,x,x,3[16.7 µM],x,-14[16.7 µM]
COc1ccc2c3c(n(C)c2c1)[C@H](CO)N(CC1CC1)CC31CCN(C(=O)CC2CC2)CC1,-5,x,x,x,x,x
CC(=O)Nc1sc(N/N=C\c2cccc(Cl)c2)nc1-c1cccs1,68*,-11,-3,x,x,x
Cc1nnc(SCC(=O)N2c3ccccc3C(C)(c3ccccc3)CC2(C)C)s1 (stereo not given),-22,-15,0,x,x,62*
C[C@@H]1CN([C@H](C)CO)C(=O)c2cc(/C=C/c3ccccc3)cnc2O[C@H]1CN(C)S(=O)(=O)c1ccccc1F,-6,x,x,-4[16.7 µM],0,12[16.7 µM]
CC(C)CN1C(=O)[C@@]2(c3ccc([N+](=O)[O-])cc3)CC(=O)N(CC3C4CC5CC(C4)CC3C5)[C@@H]2c2ccc(CO)cc21 (stereo not given in full),x,x,x,x,-3,-5[16.7 µM]
C[C@@H]1CN([C@H](C)CO)C(=O)c2cc(C#CC3CC3)cnc2O[C@@H]1CN(C)S(C)(=O)=O,4,x,x,4[16.7 µM],29,15[16.7 µM]
O=C(N=C1SC2CS(=O)(=O)CC2N1c1ccc(F)c(Cl)c1)C1CC1 (stereo not given),42*,-1,-2,-3,-3,0
CC[C@@H]1CC2=C(C(=O)OC(C)(C)O2)[C@H](c2ccc(F)cc2)O1,45*,x,x,3,0,7
CN1/C(=C\C=C2/C(=O)Oc3ccccc3C2=O)C(C)(C)c2ccccc21,-10,x,x,x,x,-2
C[C@@H]1CN([C@H](C)CO)C(=O)c2cccc(NC(=O)Nc3ccc(F)cc3)c2O[C@H]1CN(C)Cc1ccc(C(F)(F)F)cc1,-20,x,x,165*[16.7 µM],1,x
O=C1Nc2ccccc2/C1=N\N=C\C1=C(N2CCOCC2)C(=C\c2ccccc2)/CC1,x,0,2,3,4,64*
NC(Cc1ccc(C(F)(F)F)cc1)c1csc(NC(=O)NCCc2ccccc2)n1 (stereo not given),5,x,x,x,1,66*
O=c1[nH]nc(-c2ccc(F)cc2)cc1Cc1cccs1,46*,-3,-2,x,x,5
SMILES,GSIS activator,dFosB activator,Rtt109 Vps75,miR122 inh,Cneo AK release,Env fusion inh
O=C(NC(=S)Nc1cccc2[nH]ncc12)c1ccccc1,159*,-6,3,-9,1,4
CC(=O)c1cc(C#N)c(SCCC(C)C)nc1C,4,0,-2,-1,-1,x
CCSc1nc2cc(OC)c(OC)cc2c(=O)n1CC,69*,1,5,-6,-1,x
O=C(C1=NN(c2ccccc2)C(=O)CC1)N1CCc2ccccc2C1,113*,3,-1,-3,7,3
C=C[C@@H]1c2ccccc2N(S(=O)(=O)c2ccc(C)cc2)[C@H](c2ccccc2C(F)(F)F)C1(C#N)C#N,x,5,-7,x,1,u
CCOc1ccc(CCNC(=O)c2nnn(CC(=O)Nc3ccccc3C)c2N)cc1OCC,0,16,-2,-8,0,8
Cc1noc(C)c1S(=O)(=O)Nc1ccc2c(c1)C(=O)N([C@H](C)CO)C[C@H](C)[C@H](CN(C)Cc1ccncc1)O2,8,x,x,-4[16.7 µM],91*,-1[16.7 µM]
CCCN1[C@@H]2c3ccc(-c4cccc(C(=O)N(C)C)c4)c(=O)n3C[C@@H]2[C@@H](CO)[C@@H]1C(=O)OC,1,x,x,x,x,x
CCNc1nc(N)nc(Oc2ccc(OCc3ccccc3)nn2)n1,2,2,11,-7,-3,x
C[C@@H]1CN([C@H](C)CO)C(=O)c2cc(-c3cncnc3)cnc2O[C@H]1CN(C)C(=O)c1ccccc1F,8,x,x,-1[16.7 µM],0,-11[16.7 µM]
COc1ccc(S(=O)(=O)N(C)C[C@@H]2Oc3ccc(NC(=O)Cn4cnnn4)cc3CC(=O)N([C@@H](C)CO)C[C@H]2C)cc1,9,x,x,-4[16.7 µM],46,-10[16.7 µM]
Cc1ccc(S(=O)(=O)N2C[C@@H]3CCCC[C@@H]3[C@@H](C)[C@H]2c2cn(Cc3ccccc3)c3ncccc23)cc1,5,0,2,5,-1,70*
CS(=O)(=O)N(CC(=O)N1CCC(C(N)=O)CC1)c1ccc(Oc2ccccc2)cc1,x,-2,1,3,x,x
CC1(Cc2ccc(C(F)(F)F)o2)C(=O)Nc2ccc(-c3cccc(C(F)(F)F)c3)cc21 (stereo not given),173*,x,x,13,0,26
O=c1c[n+]([O-])c2ccccc2n1OCc1c(F)cccc1F,x,-5,-8,111*,6,x
Cc1cccc(NC(=O)Nc2ccc3c(c2)C(=O)N(C)[C@@H]2CC[C@H](CC(=O)O)O[C@H]2CO3)c1,5,x,x,-11[16.7 µM],-2,8[16.7 µM]
